From ChEMBL document CHEMBL4229468, “Novel cinnamaldehyde-based aspirin derivatives for the treatment of colorectal cancer” (Bioorg Med Chem Lett, 2018)

Legend:
HCT-8 [1] = experiment: Antiproliferative activity against human HCT8 cells after 72 hrs by MTT assay; type: functional, cell-based; settings: HCT-8, 72 h
Method in brief: (§1)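 MTT proliferation assay (details in supplement); positive control 5-FU; mixture comparator ASA + CA physical mixture at 1:1 mole ratio; IC50 = concentration inhibiting 50% of proliferation; mean ± SD from three independent experiments.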

HCT-8 [2] = experiment: Antiproliferative activity against human HCT8 cells after 72 hrs in presence of aspirin by MTT assay; type: functional, cell-based; settings: HCT-8, 72 h
Method in brief: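 MTT proliferation assay in HCT-8 colorectal cancer cells, run on a physical mixture with aspirin at a 1:1 mole ratio. IC50 is the concentration inhibiting 50% of cell proliferation, given as the mean ± SD of three independent experiments.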

CCD-841CoN = experiment: Antiproliferative activity against human CCD-841-CoN cells after 72 hrs by MTT assay; type: cell-based
Method in brief: (§2)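 MTT proliferation assay on colorectal cancer (DLD-1) or non-tumorigenic colon (CCD841) cells. IC50 is the drug concentration inhibiting 50% of cell proliferation, given as the mean ± SD of three independent experiments.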

DLD-1 = experiment: Antiproliferative activity against human DLD1 cells after 72 hrs by MTT assay; type: functional, cell-based; settings: DLD-1, 72 h; method in brief: as §2
HCT-8 [3] = experiment: Antiproliferative activity against human HCT8 cells after 72 hrs in presence of cinnamaldehyde by MTT assay; type: functional, cell-based; settings: HCT-8, 72 h; method in brief: as §1
HCT-8 [4] = experiment: Cell cycle arrest in human HCT8 cells assessed as accumulation at G1 phase at 3 uM after 24 hrs by propidium iodide staining-based flow cytometric method (reference value: 40.05%); type: functional
HCT-8 [5] = experiment: Induction of apoptosis in human HCT8 cells assessed as late apoptotic cells at 12 uM after 24 hrs by annexin V-FITC/propidium iodide staining-based flow cytometric method (reference value: 2.40%)
HCT-8 [6] = experiment: Induction of apoptosis in human HCT8 cells assessed as early apoptotic cells at 12 uM after 24 hrs by annexin V-FITC/propidium iodide staining-based flow cytometric method (reference value: 0.25%); type: functional
HCT-8 [7] = experiment: Cell cycle arrest in human HCT8 cells assessed as accumulation at G2 phase at 3 uM after 24 hrs by propidium iodide staining-based flow cytometric method (reference value: 23.77%); type: functional
HCT-8 [8] = experiment: Cell cycle arrest in human HCT8 cells assessed as accumulation at S phase at 12 uM after 24 hrs by propidium iodide staining-based flow cytometric method (reference value: 36.19%); type: functional
HCT-8 [9] = experiment: Induction of apoptosis in human HCT8 cells assessed as upregulation of cleaved caspase-3 levels after 24 hrs by Western blot method; type: functional, cell-based
Method in brief: (§3)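 Cells treated 24 h with 0, 3, 6, 12 μM or control (0.1% DMSO); whole-cell lysates immunoblotted for cleaved caspase 3 and PARP.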

Mus musculus = experiment: Toxicity in BALB/c nude mouse xenografted with human HCT8 cells assessed as change in body weight at 60 mg/kg, ip administered daily for 32 days; type: organism-based; settings: in vivo, 768 h
Method in brief: (§4)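 HCT-8 cells inoculated subcutaneously; after solid tumours established, mice randomized to daily intraperitoneal dosing at 60 mg/kg or vehicle Tween 80/PBS (5:95) for 32 consecutive days; tumour volume, tumour weight and body weight recorded; n = 6 per group; mean ± SD; P vs vehicle.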

HCT-8 [10] = experiment: Induction of apoptosis in human HCT8 cells assessed as upregulation of cleaved PARP levels after 24 hrs by Western blot method; type: functional, cell-based; method in brief: as §3
HCT-8 [11] = experiment: Induction of apoptosis in human HCT8 cells after 24 hrs by annexin V-FITC/propidium iodide staining-based flow cytometric method; type: functional, cell-based
HCT-8 [12] = experiment: Cell cycle arrest in human HCT8 cells assessed as accumulation at S phase at 6 uM after 24 hrs by propidium iodide staining-based flow cytometric method (reference value: 36.19%); type: functional
HCT-8 [13] = experiment: Cell cycle arrest in human HCT8 cells assessed as accumulation at G1 phase at 6 uM after 24 hrs by propidium iodide staining-based flow cytometric method (reference value: 40.05%); type: functional
HCT-8 [14] = experiment: Induction of reactive oxygen species formation in human HCT8 cells at 12 uM after 24 hrs by DCFH-DA dye-based flow cytometric method (reference value: 3.67%); type: functional
Method in brief: (§5)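 Cells treated 24 h with 0, 3, 6 or 12 μM, stained with fluorogenic 2',7'-dichlorofluorescin diacetate; ROS level read by flow cytometry.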

HCT-8 [15] = experiment: Cell cycle arrest in human HCT8 cells assessed as accumulation at G1 phase at 12 uM after 24 hrs by propidium iodide staining-based flow cytometric method (reference value: 40.05%); type: functional
HCT-8 [16] = experiment: Induction of apoptosis in human HCT8 cells assessed as early apoptotic cells at 3 uM after 24 hrs by annexin V-FITC/propidium iodide staining-based flow cytometric method (reference value: 0.25%); type: functional
HCT-8 [17] = experiment: Induction of apoptosis in human HCT8 cells assessed as late apoptotic cells at 3 uM after 24 hrs by annexin V-FITC/propidium iodide staining-based flow cytometric method (reference value: 2.40%)
HCT-8 [18] = experiment: Cell cycle arrest in human HCT8 cells assessed as accumulation at G2 phase at 6 uM after 24 hrs by propidium iodide staining-based flow cytometric method (reference value: 23.77%); type: functional
HCT-8 [19] = experiment: Induction of apoptosis in human HCT8 cells assessed as early apoptotic cells at 6 uM after 24 hrs by annexin V-FITC/propidium iodide staining-based flow cytometric method (reference value: 0.25%); type: functional
HCT-8 [20] = experiment: Potency index, ratio of 5-FU IC50 to test compound IC50 for human HCT8 cells; type: functional
HCT-8 [21] = experiment: Induction of reactive oxygen species formation in human HCT8 cells at 3 uM after 24 hrs by DCFH-DA dye-based flow cytometric method (reference value: 3.67%); type: functional; method in brief: as §5
[22] = Selectivity index, ratio of IC50 for human CCD-841-CoN cells to IC50 for human DLD1 cells; type: toxicity; settings: CCD-841-CoN cells versus DLD1 cells, read-out: Ratio IC50
Method in brief: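 MTT IC50 in DLD-1 and non-tumorigenic CCD841 colon cells; IC50 = concentration inhibiting 50% proliferation; mean ± SD, three independent experiments.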

HCT-8 [23] = experiment: Antitumor activity against human HCT8 cells xenografted in BALB/c nude mouse assessed as tumor weight at 60 mg/kg, ip administered daily for 32 days measured every 4 days during compound dosing relative to control; type: functional; method in brief: as §4
HCT-8 [24] = experiment: Cell cycle arrest in human HCT8 cells assessed as accumulation at S phase at 3 uM after 24 hrs by propidium iodide staining-based flow cytometric method (reference value: 36.19%); type: functional
HCT-8 [25] = experiment: Induction of reactive oxygen species formation in human HCT8 cells at 6 uM after 24 hrs by DCFH-DA dye-based flow cytometric method (reference value: 3.67%); type: functional; method in brief: as §5
[26] = Selectivity index, ratio of IC50 for human CCD-841-CoN cells to IC50 for human HCT8 cells; type: toxicity; settings: CCD-841-CoN cells versus HCT8 cells, read-out: Ratio IC50
HCT-8 [27] = experiment: Induction of apoptosis in human HCT8 cells assessed as late apoptotic cells at 6 uM after 24 hrs by annexin V-FITC/propidium iodide staining-based flow cytometric method (reference value: 2.40%)
HCT-8 [28] = experiment: Induction of apoptosis in human HCT8 cells assessed as late apoptotic cells at 6 uM after 24 hrs in presence of ROS scavenger NAC by annexin V-FITC/propidium iodide staining-based flow cytometric method (reference value: 5.42%); type: functional
HCT-8 [29] = experiment: Cell cycle arrest in human HCT8 cells assessed as accumulation at G2 phase at 12 uM after 24 hrs by propidium iodide staining-based flow cytometric method (reference value: 23.77%); type: functional
HCT-8 [30] = experiment: Induction of apoptosis in human HCT8 cells assessed as early apoptotic cells at 6 uM after 24 hrs in presence of ROS scavenger NAC by annexin V-FITC/propidium iodide staining-based flow cytometric method (reference value: 0.25%); type: functional
HCT-8 [31] = experiment: Cell cycle arrest in human HCT8 cells assessed as accumulation at G1 phase after 24 hrs by propidium iodide staining-based flow cytometric method; type: functional

Compound: CC(=O)Oc1ccccc1C(=O)Oc1ccc(Br)cc1/C=C/C=O
- IC50 (HCT-8 [1]): 5.6 µM

Compound: CC(=O)Oc1ccc(F)cc1/C=C/C=O
- IC50 (HCT-8 [1]): 10.5 µM

Compound: COc1ccc(OC(=O)c2ccccc2OC(C)=O)c(/C=C/C=O)c1
- IC50 (HCT-8 [1]): 9.3 µM

Compound: O=C/C=C/c1ccccc1 [CINNAMALDEHYDE]
- IC50 (HCT-8 [1]): 29.4 µM
- IC50 (HCT-8 [2]): 15.6 µM

Compound: COC(=O)c1ccccc1OC(C)=O
- IC50 (HCT-8 [1]): > 100 µM

Compound: CC(=O)Oc1ccccc1C(=O)Oc1ccccc1/C=C/C=O
- IC50 (HCT-8 [1]): 20.3 µM

Compound: CC(=O)Oc1ccccc1C(=O)Oc1ccc(C)cc1/C=C/C=O
- IC50 (HCT-8 [1]): 8.5 µM

Compound: O=c1[nH]cc(F)c(=O)[nH]1 [FLUOROURACIL]
- IC50 (CCD-841CoN): 35.7 µM
- IC50 (DLD-1): 33 µM
- IC50 (HCT-8 [1]): 28.9 µM

Compound: CC(=O)Oc1ccccc1C(=O)Oc1ccc(Cl)cc1/C=C/C=O
- IC50 (HCT-8 [1]): 4.3 µM

Compound: CC(=O)Oc1ccccc1C(=O)O [ASPIRIN]
- IC50 (HCT-8 [1]): > 100 µM
- IC50 (HCT-8 [3]): 15.6 µM

Compound: COc1ccc(/C=C/C=O)c(OC(=O)c2ccccc2OC(C)=O)c1
- IC50 (HCT-8 [1]): 15.8 µM

Compound: COc1cccc(/C=C/C=O)c1OC(=O)c1ccccc1OC(C)=O
- IC50 (HCT-8 [1]): 17.6 µM

Compound: CC(=O)Oc1ccccc1C(=O)Oc1ccc(F)cc1/C=C/C=O
- IC50 (CCD-841CoN): 30.7 µM
- IC50 (DLD-1): 4.3 µM
- Activity (HCT-8 [4]): 43.17%
- Activity (HCT-8 [5]): 27.71%
- Activity (HCT-8 [6]): 15.84%
- Activity (HCT-8 [7]): 20.94%
- Activity (HCT-8 [8]): 36.15%
- Activity (HCT-8 [9]): Dose-dependent effect
- Activity (Mus musculus): Non-Toxic
- Activity (HCT-8 [10]): Dose-dependent effect
- Activity (HCT-8 [11]): Dose-dependent effect
- IC50 (HCT-8 [1]): 2.6 µM
- Activity (HCT-8 [12]): 38.71%
- Activity (HCT-8 [13]): 48.66%
- Activity (HCT-8 [14]): 47.83%
- Activity (HCT-8 [15]): 51.62%
- Activity (HCT-8 [16]): 8.69%
- Activity (HCT-8 [17]): 5.42%
- Activity (HCT-8 [18]): 12.63%
- Activity (HCT-8 [19]): 15.56%
- Ratio IC50 (HCT-8 [20]): 11
- Activity (HCT-8 [21]): 18.67%
- selectivity ratio [22]: 7
- Activity (HCT-8 [23]): 47%
- Activity (HCT-8 [24]): 35.89%
- Activity (HCT-8 [25]): 25.07%
- selectivity ratio [26]: 11
- Activity (HCT-8 [27]): 17.03%
- Activity (HCT-8 [28]): 5.58%
- Activity (HCT-8 [29]): 12.23%
- Activity (HCT-8 [30]): 7.4%
- Activity (HCT-8 [31]): Dose-dependent effect
